Consider one molecule from ChEMBL document CHEMBL5104204, “Synthesis and in vitro anticancer evaluation of novel flavonoid-based amide derivatives as regulators of the PI3K/AKT signal pathway for TNBC treatment” (RSC Med Chem, 2022).

Experiment [1] deals with MDA-MB-231. In words: Antitumor activity against human MDA-MB-231 cells assessed as inhibit cell proliferation incubated for 72 hrs by CCK-8 assay. It is filed as functional, cell-based. The note with it: MDA-MB-231, 72 h. A digest of the protocol: (§1)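 CCK8 viability readout. Culture media: HCC1937, A549, HeLa and GTL-16 in RPMI 1640; MDA-MB-231, MCF-7 and HepG2 in high-glucose DMEM; all with 10% FBS and penicillin/streptomycin, 37 °C, 5% CO2. 4×10^3–6×10^3 cells/well, 24 h, then compounds in serum-free medium, 72 h at 37 °C. 10% CCK8, 2 h, OD 450/630 nm. Five wells per group; IC50 from inhibition rate; three independent experiments, mean ± SD.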

A further experiment concerns A549. In words: Antitumor activity against human A549 cells assessed as inhibit cell proliferation incubated for 72 hrs by CCK-8 assay. The class given is functional, cell-based. Particulars: A549, 72 h. A digest of the protocol: as §1
The subject of another experiment is HepG2. In words: Antitumor activity against human HepG2 cells assessed as inhibit cell proliferation incubated for 72 hrs by CCK-8 assay. It is filed as functional, cell-based. Particulars: HepG2, 72 h. A digest of the protocol:
as §1

The subject of experiment [2] is MDA-MB-231. In words: Inhibition of colony formation in human MDA-MB-231 cells assessed as decrease in number of colony forming cells at 0.44 to 3.52 incubated for 48 hrs by crystal violet staining based assay. It is filed as functional, cell-based. The note with it: DDE = dose-dependent effect. In outline: (§2)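 Colony formation, MDA-MB-231: 800 cells/well, three replicate wells per group, grown 5–7 days at 37 °C, 5% CO2 until 30–50-cell clusters formed. Drug then added for 24, 48 or 72 h. Washed with cold PBS, fixed in 4% paraformaldehyde 30 min, stained with 0.5% crystal violet, imaged, colonies counted; n = 3.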

Experiment [3] deals with MDA-MB-231. In words: Inhibition of colony formation in human MDA-MB-231 cells assessed as decrease in number of colony forming cells at 1.76 uM incubated upto 72 hrs by crystal violet staining based assay. It is filed as functional, cell-based. The note with it: TDE = time-dependent effect. A digest of the protocol:
as §2

For experiment [4], the system named is MDA-MB-231. In words: Inhibition of colony formation in human MDA-MB-231 cells assessed as decrease in size of colony forming cells at 1.76 uM incubated upto 72 hrs by crystal violet staining based assay. The class given is functional, cell-based. The note with it: TDE = time-dependent effect. In outline:
as §2

For experiment [5], the system named is MDA-MB-231. The experiment can be described thus: Induction of apoptosis in human MDA-MB-231 cells assessed as chromatin concentration and margination at 0.88 to 3.52 uM incubated for 48 hrs by Hoechst 33258 staining based fluorescence microscopic analysis. The class given is functional, cell-based. The note with it: dose 0.88-3.52 µM, DDE = dose-dependent effect. A digest of the protocol:
(§3)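 MDA-MB-231 seeded at 2×10^5–3×10^5 per well and incubated overnight (37 °C, 5% CO2). Exposed to compound for 48 h. Fixed in methanol 30 min, then stained with Hoechst 33258 for 30 min at room temperature in the dark. Nuclear morphology scored by fluorescence microscopy; n = 3, mean ± SD.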

Experiment [6] relates to MDA-MB-231. The experiment can be described thus: Induction of apoptosis in human MDA-MB-231 cells assessed as increase in apoptotic bodies at 0.88 to 3.52 uM incubated for 48 hrs by Hoechst 33258 staining based fluorescence microscopic analysis. It is filed as functional, cell-based. The note with it: dose 0.88-3.52 µM, DDE = dose-dependent effect. A digest of the protocol:
as §3

Experiment [7] relates to MDA-MB-231. In words: Induction of cell cycle arrest in human MDA-MB-231 cells assessed as increase in accumulation at G0/G1 phase at 0.88 to 3.52 uM incubated for 48 hrs by flow cytometry. The class given is functional, cell-based. Particulars: dose 0.88-3.52 µM, DDE = dose-dependent effect. A digest of the protocol:
(§4)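 Cell cycle of MDA-MB-231 after 48 h exposure: trypsinised and washed in PBS, about 1×10^6 cells/mL. Fixed overnight in pre-cooled 70% ethanol at 4 °C, then resuspended in PBS and filtered through 200-mesh nylon. Flow cytometry with 488 nm excitation gave G0/G1, S and G2/M percentages; n = 3, mean ± SD.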

The test system of experiment [8] is MDA-MB-231. In words: Induction of cell cycle arrest in human MDA-MB-231 cells assessed as decrease in S phase at 0.88 to 3.52 uM incubated for 48 hrs by flow cytometry. It is filed as functional, cell-based. Particulars: dose 0.88-3.52 µM, DDE = dose-dependent effect. A digest of the protocol: as §4
Experiment [9] has as its system MDA-MB-231. In words: Induction of cell cycle arrest in human MDA-MB-231 cells assessed as decrease in G2/M phase at 0.88 to 3.52 uM incubated for 48 hrs by flow cytometry. The class given is functional, cell-based. The note with it: dose 0.88-3.52 µM, DDE = dose-dependent effect. In outline: as §4
Experiment [10] has as its system MDA-MB-231. In words: Induction of apoptosis in human MDA-MB-231 cells assessed as necrotic cells at 0.88 uM incubated for 48 hrs AnnexinV/ propidium iodide staining based flow cytometry (Rvb= 0.54%). It is filed as functional.
For experiment [11], the system named is MDA-MB-231. The experiment can be described thus: Induction of apoptosis in human MDA-MB-231 cells assessed as necrotic cells at 1.76 uM incubated for 48 hrs AnnexinV/ propidium iodide staining based flow cytometry (Rvb= 0.54%). The class given is functional.
The test system of experiment [12] is MDA-MB-231. In words: Induction of apoptosis in human MDA-MB-231 cells assessed as late apoptotic cells at 0.88 uM incubated for 48 hrs AnnexinV/ propidium iodide staining based flow cytometry (Rvb= 0.40%). It is filed as functional.
For experiment [13], the system named is MDA-MB-231. The experiment can be described thus: Induction of apoptosis in human MDA-MB-231 cells assessed as late apoptotic cells at 1.76 uM incubated for 48 hrs AnnexinV/ propidium iodide staining based flow cytometry (Rvb= 0.40%). The class given is functional.
The subject of experiment [14] is MDA-MB-231. In words: Induction of apoptosis in human MDA-MB-231 cells assessed as late apoptotic cells at 3.52 uM incubated for 48 hrs AnnexinV/ propidium iodide staining based flow cytometry (Rvb= 0.40%). It is filed as functional.
In experiment [15] the test system is MDA-MB-231. In words: Induction of apoptosis in human MDA-MB-231 cells assessed as late apoptotic cells at 7.04 uM incubated for 48 hrs AnnexinV/ propidium iodide staining based flow cytometry (Rvb= 0.40%). The class given is functional.
Experiment [16] relates to MDA-MB-231. The experiment can be described thus: Induction of apoptosis in human MDA-MB-231 cells assessed as viable cells at 2.2 uM incubated for 48 hrs AnnexinV/ propidium iodide staining based flow cytometry (Rvb= 99.02%). The class given is functional. The note with it: read-out: Activity.
The subject of experiment [17] is MDA-MB-231. The experiment can be described thus: Induction of apoptosis in human MDA-MB-231 cells assessed as viable cells at 3.52 uM incubated for 48 hrs AnnexinV/ propidium iodide staining based flow cytometry (Rvb= 99.02%). Particulars: read-out: Activity. It is filed as functional.
Experiment [18] concerns MDA-MB-231. The experiment can be described thus: Induction of apoptosis in human MDA-MB-231 cells assessed as viable cells at 7.04 uM incubated for 48 hrs AnnexinV/ propidium iodide staining based flow cytometry (Rvb= 99.02%). The class given is functional. Particulars: read-out: Activity.
Experiment [19] has as its system MDA-MB-231. In words: Inhibition of cell invasion in human MDA-MB-231 cells assessed as decrease in number of cells crossing microporous membrane at 0.88 to 3.52 uM incubated for 48 hrs by crystal violet staining based transwell invasion assay. The class given is functional. Particulars: dose 0.88-3.52 µM, DDE = dose-dependent effect. A digest of the protocol:
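Transwell invasion, MDA-MB-231. Cells in serum-free medium in the upper chamber with compound; complete medium below. 48 h at 37 °C. Methanol fixation 2 h, non-invaded cells swabbed off, 0.5% crystal violet 30 min. Invaded cells photographed and counted; n = 3, mean ± SD.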

The subject of experiment [20] is MDA-MB-231. In words: Inhibition of PI3K/AKT signalling pathway in human MDA-MB-231 cells assessed as decrease in phosphorylated PI3K level at 1 to 10 uM incubated for 48 hrs by western blot analysis. The class given is cell-based. The note with it: dose 1-10 µM, DDE = dose-dependent effect. In outline: (§5)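 MDA-MB-231 treated at 1, 5 and 10 μM at 37 °C, then lysed in RIPA/PMSF for 30 min at 0 °C and cleared at 14 000 × g, 4 °C. Protein quantified by BCA; 40 μg resolved by SDS-PAGE and transferred to PVDF. Blocked in 5% skim milk, primary antibody overnight at 4 °C, secondary 2 h at room temperature, chemiluminescent imaging.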

Experiment [21] has as its system MDA-MB-231. In words: Inhibition of PI3K/AKT signalling pathway in human MDA-MB-231 cells assessed as decrease in phosphorylated AKT level at 1 to 10 uM incubated for 48 hrs by western blot analysis. It is filed as cell-based. Particulars: dose 1-10 µM, DDE = dose-dependent effect. A digest of the protocol: as §5

Turning to `O=C(Nc1cccc(-c2oc3cc(-c4ccc(F)cc4)ccc3c(=O)c2O)c1)c1ccc(Cl)nc1`, the IC50 in the experiment with MDA-MB-231 [1] is 1.76 µM; in the experiment on A549, 3.58 µM; in the experiment with HepG2, 4.61 µM. In addition, the inhibition result with MDA-MB-231 [2] was “Dde”; in the experiment with MDA-MB-231 [3] it was “Tde”; in the experiment with MDA-MB-231 [4], “Tde”; in the experiment on MDA-MB-231 [19] it was “Dde”; in the experiment with MDA-MB-231 [20], “Dde”; with MDA-MB-231 [21], “Dde”. Besides, the Activity result with MDA-MB-231 [5] was “Dde”; in the experiment on MDA-MB-231 [6], “Dde”; with MDA-MB-231 [7], “Dde”; in the experiment on MDA-MB-231 [8] it was “Dde”; in the experiment with MDA-MB-231 [9], “Dde”; with MDA-MB-231 [10], 0.63%. The Activity was 0.86% in the experiment with MDA-MB-231 [11]; 23.54% in the experiment with MDA-MB-231 [12]; 49.45% in the experiment on MDA-MB-231 [13]; 14.4% in the experiment on MDA-MB-231 [14]; 68.54% with MDA-MB-231 [15]. In addition, the viability at 2.2 µM with MDA-MB-231 [16] came out at 29.8%. Also, the viability at 3.52 µM with MDA-MB-231 [17] is 12%. Further, in the experiment on MDA-MB-231 [18], the viability at 7.04 µM turned out to be 5.68%.
